Screens as filed in PubChem BioAssay.
MrgX1 agonist: agonists of human MrgX1 receptor | B-score at 10 µM | MrgX1-HEK293 cells, Fluo-4 calcium fluorescence, agonist mode; stronger effect = higher value | Q96LB2 | actives 0.44% (n = 310,000);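 active means calcium response B-score plate-corrected fluorescence ratio at least 3 library SD, with starting fluorescence B-score inside 5 SD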
Target sequence (Q96LB2 whole entry, looked up): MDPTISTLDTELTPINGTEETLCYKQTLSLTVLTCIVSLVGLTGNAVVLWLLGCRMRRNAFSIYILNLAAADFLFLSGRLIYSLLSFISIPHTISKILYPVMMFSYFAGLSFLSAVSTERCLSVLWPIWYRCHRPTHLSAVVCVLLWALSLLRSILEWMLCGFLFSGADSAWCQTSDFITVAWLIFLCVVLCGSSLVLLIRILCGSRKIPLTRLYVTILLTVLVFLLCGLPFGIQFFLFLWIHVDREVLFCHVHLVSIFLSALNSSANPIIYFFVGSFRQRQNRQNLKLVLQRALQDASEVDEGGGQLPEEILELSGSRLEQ
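Test system: HEK293 cells stably expressing human MrgX1 receptor; Input: fifteen thousand cells per well; Dosing: compound delivered in addition one of three; Schedule: overnight seeding, then 1 h dark dye loading; Technique: Fluo-4 NW calcium fluorescence; Measure: B-scored fluorescence response ratio; Controls: positive and negative controls per plate.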
MrgX1 PAM: allosterically activates human MrgX1 receptor signaling | actives 0.63% (n = 310,000) | B-score at 10 µM | Q96LB2 | MrgX1-HEK293, Fluo-4 calcium flux, FDSS; stronger effect = higher value;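 active means plate-corrected calcium response at least 3 library SD above typical, normal starting fluorescence, not activating the receptor alone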;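 further: compound read alongside a low EC10 to EC30 dose of BAM8-22 agonist; peak minus trough fluorescence over baseline measured at the second addition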
MrgX1 antag: blocks BAM8-22 activation of human MrgX1 receptor. Q96LB2. MRGX1-HEK293 calcium flux, Fluo-4, BAM8-22 antagonism; stronger effect = lower value. B-score at 10 µM. actives 1.3% (n = 310,000);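 active means calcium-response B-score plate-corrected more than 3 library SD below zero, starting fluorescence within 5 deviations, no agonist response on first addition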;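 further: peak minus trough fluorescence over baseline after final BAM8-22 challenge near maximal dose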
RGS4 inh: inhibitors of human RGS4 | actives 0.45% (n = 310,000) | B-score at 10 µM | HEK293 M3R/RGS4 inducible, Fluo-4 calcium flux; stronger effect = higher value; triggered by carbachol at its EC20 | P49798 | AID 463165;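 active means B-score, a plate-corrected calcium signal, over three deviations above library mean, with baseline fluorescence within five deviations of library mean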;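 further: RGS4 expression induced by doxycycline in cells with stable M3 receptor; B-score is computed from the integrated fluorescence ratio over baseline after carbachol; higher B-score means a larger calcium signal and so more RGS4 inhibition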
Target sequence (P49798 whole entry, looked up): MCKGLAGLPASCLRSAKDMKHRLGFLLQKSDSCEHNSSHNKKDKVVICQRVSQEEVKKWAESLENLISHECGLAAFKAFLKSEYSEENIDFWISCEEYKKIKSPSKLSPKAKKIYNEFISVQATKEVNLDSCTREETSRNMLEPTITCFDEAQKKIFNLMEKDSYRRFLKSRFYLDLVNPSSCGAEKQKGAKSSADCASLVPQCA
RGS4 act: potentiators or activators of RGS4; HEK293 M3R/inducible RGS4, carbachol calcium flux Fluo4; stronger effect = lower value; B-score at 10 µM; actives 0.92% (n = 310,000);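 active means B-score of the integrated calcium signal more than 4 SD below the library mean, with starting fluorescence not abnormally high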;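 further: negative B-score means reduced calcium response which marks RGS4 activation or potentiation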
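System: HEK293 FlpIn-TREx cells, stable M3R, doxycycline-inducible RGS4. Timing: overnight RGS4 induction, 30 min dye load 37 °C, 20 min compound RT. Also added: carbachol, ECmax concentration. Measured by: Fluo4 fluorescence kinetic imaging of calcium. Evaluation: integrated calcium ratio converted to B score.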
Each line names hits and unclear results; the compound was inactive in the other large screens. Hits are enriched below; roughly 3.5% of the tested compounds scored in any of these assays.

C=CCN1C(=O)C(CC(=O)Nc2ccc(OCCC)cc2)N(CCCN2CCN(Cc3ccccc3)CC2)C1=S (stereo not given)	MrgX1 PAM 9.4
CN1CCN(CC#CCC(O)(c2ccccc2)c2ccccc2)CC1	none
Cc1cnc(NC(=O)CSc2nc3ccccc3s2)s1	none
CCCCOc1ccc(C2OC34CCCCC3C(C#N)(C#N)C2(C#N)C(=N)O4)cc1 (stereo not given)	none
COCCNS(=O)(=O)c1cc2[nH]c3c(c2cc1C)C(=O)CC(C)(C)C3	none
Cc1cc2ccc3ccccc3c2cc1CN(C)C	none
Cn1cccc1C(=O)/C(C#N)=C/c1ccc(F)cc1	MrgX1 agonist 35
CC1CCN(c2nc(CN3CCCCC3)nc3scc(-c4ccccc4)c23)CC1	RGS4 act -7.36
CC1(c2ccc([N+](=O)[O-])cc2)NC(=O)N(CC(=O)Nc2cccnc2Cl)C1=O (stereo not given)	none
Cc1ccccc1C(=O)Nc1cccc(C(=O)Nc2ccccc2C(=O)O)c1	none
COc1ccc(C(O)(CCc2ccccc2)CCN2CCCCC2)cc1 (stereo not given)	RGS4 act -8.9
CN(C)CCCNC(=O)N1c2ccccc2C=Cc2ccccc21	RGS4 act -7.24
CCc1sc(N2C(=O)C3C4CCC(C4=C(C)C)C3C2=O)nc1-c1ccccc1 (stereo not given)	RGS4 act -7.5
CC1=NN(C(N)=S)C(=O)C1N=Nc1cccc2ccccc12 (stereo not given)	none
O=C1C(SCCO)=C(SCCO)C(=O)c2ccccc21	MrgX1 antag -13 (no result: RGS4 inh, RGS4 act)
CCc1cc(C(=O)OC)c(NC(=O)CN2CCN(C(=O)C3CCCO3)CC2)s1 (stereo not given)	none
COc1ccc(-c2c[n+]3c(n2-c2ccccc2)CCCCC3)cc1	RGS4 act -8.3
O=C(N/N=C/c1cn(-c2ccccc2)nc1-c1cccs1)c1ccccc1F	RGS4 act -7.4
O=C(CSc1ccccn1)Nc1ccc(NC(=O)CSc2ccccn2)cc1	none
CCN(CC(=O)Nc1ccccc1C(F)(F)F)C(=O)c1oc2ccc(OC)cc2c1C	none
N#CC1=C(N)SC(N)=C(C#N)C1c1ccoc1	MrgX1 agonist 37
O=C(CSc1nnc(NC(=O)C2CCC2)s1)Nc1ccccc1Br	none
COc1ccc(N2C(=O)CSC2c2ccc3c(c2)OCO3)cc1 (stereo not given)	RGS4 act -7
COc1cccc(/C=C/C(=O)c2ccc(NC3=NCCCS3)cc2)c1	MrgX1 agonist 45
Cc1ccc(NC(=O)[C@H](C)NC(=O)C2CCN(C(=O)[C@@H](NC(=O)OC(C)(C)C)C(C)C)CC2)cc1	none
O=C(CNc1ccc(Cl)cc1)c1ccc(Br)cc1	none
COc1cc(/C=C2\SC(=S)NC2=O)ccc1OS(=O)(=O)c1ccccc1	MrgX1 antag -6.06
Cc1ccc(/C=N/NC(=O)c2nnn(-c3nonc3N)c2C(C)C)o1	none
Cc1oc2cc3oc(=O)c(CCC(=O)NC4CC4)c(C)c3cc2c1C	none
CC(=O)N1c2ccccc2C2(C)C(C1(C)C)C2(Cl)Cl (stereo not given)	none
CC(C(=O)Nc1ccccc1)N(C)Cc1cccs1 (stereo not given)	none
O=C(Cc1ccccc1)NNC(=O)Nc1ccccc1	none
COc1ccccc1N1CCN(C(=O)c2cc3c(C)nc4ccccc4c3o2)CC1	RGS4 act -7.38
CCCCn1c(N)c(N(CC(C)C)C(=O)c2cc(S(=O)(=O)N3CCCCC3)ccc2C)c(=O)[nH]c1=O	none
Cc1nn(C)cc1S(=O)(=O)N1CCN(c2ccccc2)CC1	none
CCCCOc1ccccc1C(=O)NNC(=S)NC(=O)c1ccccc1[N+](=O)[O-]	MrgX1 antag -5.8
CNC(=S)N1C2CCCC1CC(NC(=O)c1ccc(F)cc1)C2 (stereo not given)	none
Cc1ccc(CN2C(=O)C3CCCN3c3ccc(C#N)cc32)cc1 (stereo not given)	none
Cc1ccnc(SCC(=O)c2ccc([N+](=O)[O-])cc2)n1	none
CC1CCC(C(C)C)C(OC(=O)Cn2c(-c3ccccc3)[n+](C)c3ccccc32)C1 (stereo not given)	MrgX1 antag -7.5
CCOc1ccc2[nH]c(=O)c(CN(Cc3nnnn3Cc3ccco3)C3CCCCC3)cc2c1	MrgX1 agonist 26.6
CCOc1ccc(NC(=O)C(NC(=O)C2CCC(C)CC2)C(C)C)cc1 (stereo not given)	RGS4 act -6.97
COc1ccc(C(C(=O)NC(C)(C)C)N(C(=O)CCC(=O)Nc2ccccn2)C2CCCCC2)cc1 (stereo not given)	none
Cc1nn(Cc2ccccc2Cl)c(C)c1NC(=O)/C=C/c1cnn(C)c1	MrgX1 antag -4.57
CCN(CC)C(CNC(=O)c1cc(=O)[nH]c2ccccc12)c1ccccc1Cl (stereo not given)	RGS4 act -7.5
O=C(CN(C(=O)CCC(=O)Nc1nccs1)c1cccc(C(F)(F)F)c1)NCC1CCCO1 (stereo not given)	none
CCOC(=O)N1CCC(N2C(=O)c3ccc(C(=O)O)cc3C2=O)CC1	none
O=C(c1ccncc1)c1ccc(N2CCN(C3CC(=O)N(Cc4ccccc4)C3=O)CC2)cc1 (stereo not given)	none
CN1CCc2nc3ccc(Cl)cc3c(-c3ccccc3Cl)c2C1	RGS4 act -8.64
Cc1cc(C)cc(-n2c(C)cc(/C=N\NC(=O)COc3cccc4cccnc34)c2C)c1	RGS4 act -8.7
COC(=O)C1CSC(C(=O)OC)N1C(=O)Nc1ccccc1 (stereo not given)	none
CC1CC(C)CN(S(=O)(=O)N2CCC(C(=O)NCCC3=CCCCC3)CC2)C1 (stereo not given)	none
Cc1cc(C(=O)COc2ccccc2Cl)c(C)n1-c1ccc2c(c1)OCO2	RGS4 act -7.51
CCOc1ccccc1NC1=C(Cl)C(=O)N(c2ccc(OC)cc2)C1=O	MrgX1 PAM 7.9
Fc1ccc(CNc2nc(-c3cccnc3)nc3ccccc23)cc1	MrgX1 agonist 35, RGS4 act -7.1
COc1ccccc1CNC(=O)CN(c1cccc([N+](=O)[O-])c1)S(C)(=O)=O	MrgX1 PAM 11
C=CCn1c(COc2cc(C)ccc2C(C)C)nnc1SCC(=O)c1c(N)n(C)c(=O)n(C)c1=O	MrgX1 antag -4.74
CN1CCN(c2ccc(NC(=O)c3ccc(Oc4ccccc4)cc3)cc2)CC1	RGS4 act -7.7
CS(=O)(=O)N1CCC(Oc2cccc(C(=O)NCCCOc3cccnc3)c2)CC1	none
CC(C)(O)C(=O)NNC(=S)NCc1ccco1	MrgX1 antag -5.4
Cc1ccc(S(=O)(=O)N2CCOCC2)cc1C(=O)OCCOc1cccc(Cl)c1	none
O=C(c1ccc(OC2CCN(CCCc3ccccc3)CC2)cc1)N1CCCC1	RGS4 act -7.4
Cc1cc(NCc2ccccc2)n2ncc(-c3ccccc3)c2n1	RGS4 act -8.7
CCOC(=O)c1ccc(-n2c(CCC(=O)O)ccc2-c2cccs2)cc1	none
